# Key:
# [1] = molecular target: Muscarinic acetylcholine receptor; test: Binding affinity against muscarinic receptor in rat brain using [3H]- QNB; assay type: tissue-based
# Method in brief: (§1)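 Muscarinic sites in rat brain stem membranes (male Long-Evans, 150–250 g), labelled with [3H]quinuclidinyl benzilate at 0.03 nM final. Oxotremorine at 100 μM final served as the reference displacer. IC50 from four or five concentrations by nonlinear curve fitting.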
# Rattus norvegicus [2] = species: Rattus norvegicus; test: Effective dose required for inhibition of Sidman avoidance in rats; assay type: functional
# Method in brief: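 Mature male Long–Evans rats, trained on a modified Sidman avoidance schedule in lever-equipped operant chambers, were dosed orally and tested in 6-h sessions. Inhibition was expressed as % of each animal's own nondrug responding. At least three doses were given to four animals, with sessions at least 1 week apart. ED50 from nonlinear regression of dose–effect.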
# [3] = molecular target: Beta-2 adrenergic receptor (Rattus norvegicus, UniProt P10608); test: Binding affinity against beta-2 adrenergic receptor in rat brain using [3H]DHA; assay type: tissue-based
# Sequence of Beta-2 adrenergic receptor (P10608 whole entry): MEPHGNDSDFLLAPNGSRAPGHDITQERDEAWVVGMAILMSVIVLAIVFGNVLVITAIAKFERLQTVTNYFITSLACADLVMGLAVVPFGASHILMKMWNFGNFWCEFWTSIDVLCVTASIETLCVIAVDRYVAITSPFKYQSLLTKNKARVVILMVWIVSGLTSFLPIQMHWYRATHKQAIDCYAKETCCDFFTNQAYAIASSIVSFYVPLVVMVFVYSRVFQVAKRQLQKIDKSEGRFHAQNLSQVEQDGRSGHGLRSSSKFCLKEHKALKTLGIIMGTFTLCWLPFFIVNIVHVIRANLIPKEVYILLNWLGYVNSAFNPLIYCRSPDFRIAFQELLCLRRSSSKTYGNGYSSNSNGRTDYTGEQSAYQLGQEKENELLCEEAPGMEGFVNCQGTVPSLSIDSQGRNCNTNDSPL
# Method in brief: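 β2 binding on rat cerebellum membranes (male Long–Evans rats, 150–250 g) with [3H]dihydroalprenolol, 0.5 nM final. Nonspecific binding defined with (-)-alprenolol, 1 μM final. IC50 from four or five concentrations by nonlinear curve fit.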
# [4] = molecular target: Serotonin 2 (5-HT2) receptor (Rattus norvegicus, UniProt P30994+P08909+P14842); test: Binding affinity towards 5-hydroxytryptamine 2 receptor in rat brain using [3H]spiroperidol; assay type: tissue-based
# Method in brief: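 Serotonin-2 sites in rat cerebral cortex membranes (male Long-Evans, 150–250 g) with [3H]spiroperidol at 0.2 nM final. (+)-Butaclamol at 1.0 μM final was the reference. IC50 from four or five concentrations by nonlinear curve fitting.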
# [5] = molecular target: T1, Adrenergic receptor alpha-1 (Rattus norvegicus, UniProt P15823+P23944+P43140); test: Binding affinity against lpha-1 adrenergic receptor using [3H]- WB-4101; assay type: protein assay
# T1 sequence (P15823 whole entry): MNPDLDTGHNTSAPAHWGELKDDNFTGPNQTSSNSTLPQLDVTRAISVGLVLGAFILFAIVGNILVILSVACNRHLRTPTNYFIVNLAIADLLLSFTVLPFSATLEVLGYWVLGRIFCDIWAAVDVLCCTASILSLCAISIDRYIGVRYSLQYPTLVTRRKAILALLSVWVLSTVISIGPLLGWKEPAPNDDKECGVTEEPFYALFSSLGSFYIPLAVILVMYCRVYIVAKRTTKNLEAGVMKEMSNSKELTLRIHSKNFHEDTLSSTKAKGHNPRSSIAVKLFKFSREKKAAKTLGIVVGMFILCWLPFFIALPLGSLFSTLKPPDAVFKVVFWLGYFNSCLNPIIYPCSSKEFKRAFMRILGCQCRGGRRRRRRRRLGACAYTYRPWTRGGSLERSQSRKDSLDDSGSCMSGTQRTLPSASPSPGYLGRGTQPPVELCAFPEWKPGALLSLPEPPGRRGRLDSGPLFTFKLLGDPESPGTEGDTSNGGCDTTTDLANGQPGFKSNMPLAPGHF
# T1 sequence (P23944 whole entry): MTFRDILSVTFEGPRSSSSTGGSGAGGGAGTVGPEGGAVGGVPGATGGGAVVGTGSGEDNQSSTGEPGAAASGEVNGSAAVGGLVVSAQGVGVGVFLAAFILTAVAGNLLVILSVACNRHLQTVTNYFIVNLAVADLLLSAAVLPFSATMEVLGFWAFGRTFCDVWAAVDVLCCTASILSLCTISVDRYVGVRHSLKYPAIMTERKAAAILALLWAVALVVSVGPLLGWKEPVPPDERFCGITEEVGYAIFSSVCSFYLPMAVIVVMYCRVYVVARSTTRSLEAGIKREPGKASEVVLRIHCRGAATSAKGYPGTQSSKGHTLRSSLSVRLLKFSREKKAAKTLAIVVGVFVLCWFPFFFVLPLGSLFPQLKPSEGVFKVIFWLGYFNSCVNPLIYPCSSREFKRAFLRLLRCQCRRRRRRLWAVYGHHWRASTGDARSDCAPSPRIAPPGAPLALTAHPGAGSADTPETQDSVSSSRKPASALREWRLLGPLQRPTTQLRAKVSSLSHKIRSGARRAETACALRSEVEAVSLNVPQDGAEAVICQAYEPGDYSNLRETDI
# T1 sequence (P43140 whole entry): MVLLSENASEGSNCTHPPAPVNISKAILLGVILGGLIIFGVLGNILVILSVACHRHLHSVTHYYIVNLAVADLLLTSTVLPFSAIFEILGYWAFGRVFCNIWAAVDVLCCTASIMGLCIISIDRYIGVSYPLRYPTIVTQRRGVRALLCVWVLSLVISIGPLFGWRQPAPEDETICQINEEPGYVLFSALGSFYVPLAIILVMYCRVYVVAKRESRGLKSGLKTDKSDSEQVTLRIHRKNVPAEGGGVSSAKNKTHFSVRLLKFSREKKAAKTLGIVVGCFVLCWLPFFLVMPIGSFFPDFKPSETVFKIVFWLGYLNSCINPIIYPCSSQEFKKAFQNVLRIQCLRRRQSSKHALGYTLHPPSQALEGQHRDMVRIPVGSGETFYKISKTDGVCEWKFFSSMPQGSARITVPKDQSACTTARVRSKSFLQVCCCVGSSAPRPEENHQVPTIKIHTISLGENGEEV
# Method in brief: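 α1-Adrenergic binding in rat frontal cerebral cortex membranes (male Long-Evans, 150–250 g) with [3H]WB4101 at 0.5 nM final. (-)-Norepinephrine at 100 μM final was the reference standard. IC50 from four or five concentrations by nonlinear curve fitting.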
# Dopamine receptor = test: Binding affinity against dopamine receptor using [3H]- haloperidol in rat brain; assay type: tissue-based
# Method in brief: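 Nonspecific binding defined with (+)-butaclamol at 0.1 μM final. IC50 fitted by nonlinear curve fit from four or five concentrations in triplicate.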
# [6] = molecular target: Muscarinic acetylcholine receptor; test: Binding affinity against the Muscarinic acetylcholine receptor using [3H]- QNB; assay type: protein assay, Rattus norvegicus; method in brief: as §1
# Rattus norvegicus [7] = test: Compound was tested for serum prolactin assay method in rats at 1 mg/kg dose after peroral administration; assay type: functional; conditions: route oral
# Method in brief: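 Seven-week-old male Sprague–Dawley rats, five per group, were dosed orally and killed by decapitation 1 h later. Serum prolactin from trunk blood was measured by radioimmunoassay with [125I]-PRL and expressed as % of control (mean ± SEM).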
# Rattus norvegicus [8] = test: Compound was tested for its antagonized affect on the accumulation of the brain dopamine induced by butyrolactone (GBL) at 25 mg/kg after intraperitoneal administration; assay type: functional; set-up: scale not given: the % may be the effect or the level left
# Method in brief: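 Rats received test compound ip 30 min before γ-butyrolactone (750 mg/kg ip) and were killed 1 h after GBL. Dopamine in brain minus brain stem and cerebellum (four to six rats) was measured spectrofluorometrically and expressed as % of the GBL-treated group.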
# [9] = molecular target: Serotonin 1 (5-HT1) receptor (Rattus norvegicus, UniProt P28564+P30940+P19327+P28565); test: Binding affinity against the serotonin-1 receptor using [3H]- 5-HT; assay type: protein assay
# Method in brief: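 Serotonin-1 binding in rat cortex membranes (male Long-Evans, 150–250 g) with [3H]-5-HT at 2.0 nM final. (+)-Butaclamol at 1 μM final was the reference. IC50 from four or five concentrations by nonlinear curve fit.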
smiles,measurement,setting,value
Cc1nn(C)c(N)c1C(=O)c1ccccc1F,IC50,[1],> 10 µM
same,ED50,Rattus norvegicus [2],20 mg/kg
Cc1nn(C)c(NC(=O)CNCCCN2CCCCC2C)c1C(=O)c1ccccc1F (stereo not given),IC50,[3],> 10 µM
same,IC50,[4],> 10 µM
CCN(CC)CC(=O)Nc1c(C(=O)c2ccccc2F)c(C)nn1C,IC50,[5],> 10 µM
same,IC50,Dopamine receptor,> 10 µM
same,IC50,[6],> 10 µM
same,Control,Rattus norvegicus [7],87.4%
same,Control,Rattus norvegicus [8],85.5%
same,IC50,[9],> 10 µM
